Assay results from ChEMBL document CHEMBL1121392, “Synthesis and antiarrhythmic properties of some 5-benzamido-2-methyl-trans-decahydroisoquinolines” (J Med Chem, 1980).

Columns and labels:
[1] = Compound was evaluated for acute toxicity (24 h) in female roswell park white mice given intraperitoneally; format: organism-based; settings: mouse, in vivo, ip
In short: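 Female Roswell Park (ICR) mice, about 15–25 g, dosed intraperitoneally in groups of at least ten. At least three dose levels were spaced logarithmically at intervals of 0.1 or less. Deaths were scored at 24 h.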

Mus musculus = species: Mus musculus; assay: Antiarrhythmic potency in female roswell park white mice using chloroform-induced ventricular fibrillation assay; format: functional; settings: Heart
[2] = Ratio of lethal dose to that of effective dose in mice; format: ADME, organism-based; settings: mouse, in vivo

CN1CCC2C(CCCC2NC(=O)c2ccc(Cl)cc2)C1 (stereo not given)
LD50 at 24 h [1]: 929 µmol/kg
ED50 (Mus musculus): 49 µmol/kg
therapeutic index (LD50/ED50) [2]: 19

CN1CCC2C(CCCC2NC(=O)c2ccccc2)C1 (stereo not given)
LD50 at 24 h [1]: 866 µmol/kg
ED50 (Mus musculus): 101 µmol/kg
therapeutic index (LD50/ED50) [2]: 8.58

CN1CCC2C(CCCC2NC(=O)c2ccc(Cl)c(Cl)c2)C1 (stereo not given)
LD50 at 24 h [1]: 630 µmol/kg
ED50 (Mus musculus): 32 µmol/kg
therapeutic index (LD50/ED50) [2]: 19.6

CN1CCC2C(CCCC2NC(=O)c2ccc(Cl)cc2Cl)C1 (stereo not given)
LD50 at 24 h [1]: 624 µmol/kg
ED50 (Mus musculus): 88 µmol/kg
therapeutic index (LD50/ED50) [2]: 7.1

CN1CCC2C(CCCC2NC(=O)c2ccc(F)cc2)C1 (stereo not given)
LD50 at 24 h [1]: 992 µmol/kg
ED50 (Mus musculus): 110 µmol/kg
therapeutic index (LD50/ED50) [2]: 9

CN1CCC2C(CCCC2NC(=O)c2cccc(Cl)c2)C1 (stereo not given)
LD50 at 24 h [1]: 613 µmol/kg
ED50 (Mus musculus): 73 µmol/kg
therapeutic index (LD50/ED50) [2]: 8.36

CN1CCC2C(CCCC2NC(=O)c2ccc(C(F)(F)F)cc2)C1 (stereo not given)
LD50 at 24 h [1]: 661 µmol/kg
ED50 (Mus musculus): 48 µmol/kg
therapeutic index (LD50/ED50) [2]: 13.6

Cc1ccc(C(=O)NC2CCCC3CN(C)CCC32)cc1 (stereo not given)
LD50 at 24 h [1]: 803 µmol/kg
ED50 (Mus musculus): 110 µmol/kg
therapeutic index (LD50/ED50) [2]: 7.3

COc1cc(C(=O)NC2CCCC3CN(C)CCC32)cc(OC)c1OC (stereo not given)
LD50 at 24 h [1]: 610 µmol/kg
ED50 (Mus musculus): 25 µmol/kg
therapeutic index (LD50/ED50) [2]: 24

CN1CCC2C(CCCC2NC(=O)c2ccc([N+](=O)[O-])cc2)C1 (stereo not given)
LD50 at 24 h [1]: 1100 µmol/kg
ED50 (Mus musculus): 95 µmol/kg
therapeutic index (LD50/ED50) [2]: 11.7

COc1ccc(C(=O)NC2CCCC3CN(C)CCC32)cc1 (stereo not given)
LD50 at 24 h [1]: 1140 µmol/kg
ED50 (Mus musculus): 109 µmol/kg
therapeutic index (LD50/ED50) [2]: 10.4

C=C[C@H]1CN2CC[C@H]1C[C@@H]2[C@@H](O)c1ccnc2ccc(OC)cc12 [QUINIDINE]
LD50 at 24 h [1]: 524 µmol/kg
ED50 (Mus musculus): 122 µmol/kg
